ChEMBL document CHEMBL5126600, “Discovery of the First-in-Class G9a/GLP Covalent Inhibitors” (J Med Chem, 2022)

Columns and labels:
[1] = target: T1, Histone-lysine N-methyltransferase EHMT1 (Homo sapiens, UniProt Q9H9B1); test: Binding affinity to human GLP (982 to 1266 residues) assessed as dissociation constant by isothermal titration calorimetry method
T1 sequence (Q9H9B1 whole entry): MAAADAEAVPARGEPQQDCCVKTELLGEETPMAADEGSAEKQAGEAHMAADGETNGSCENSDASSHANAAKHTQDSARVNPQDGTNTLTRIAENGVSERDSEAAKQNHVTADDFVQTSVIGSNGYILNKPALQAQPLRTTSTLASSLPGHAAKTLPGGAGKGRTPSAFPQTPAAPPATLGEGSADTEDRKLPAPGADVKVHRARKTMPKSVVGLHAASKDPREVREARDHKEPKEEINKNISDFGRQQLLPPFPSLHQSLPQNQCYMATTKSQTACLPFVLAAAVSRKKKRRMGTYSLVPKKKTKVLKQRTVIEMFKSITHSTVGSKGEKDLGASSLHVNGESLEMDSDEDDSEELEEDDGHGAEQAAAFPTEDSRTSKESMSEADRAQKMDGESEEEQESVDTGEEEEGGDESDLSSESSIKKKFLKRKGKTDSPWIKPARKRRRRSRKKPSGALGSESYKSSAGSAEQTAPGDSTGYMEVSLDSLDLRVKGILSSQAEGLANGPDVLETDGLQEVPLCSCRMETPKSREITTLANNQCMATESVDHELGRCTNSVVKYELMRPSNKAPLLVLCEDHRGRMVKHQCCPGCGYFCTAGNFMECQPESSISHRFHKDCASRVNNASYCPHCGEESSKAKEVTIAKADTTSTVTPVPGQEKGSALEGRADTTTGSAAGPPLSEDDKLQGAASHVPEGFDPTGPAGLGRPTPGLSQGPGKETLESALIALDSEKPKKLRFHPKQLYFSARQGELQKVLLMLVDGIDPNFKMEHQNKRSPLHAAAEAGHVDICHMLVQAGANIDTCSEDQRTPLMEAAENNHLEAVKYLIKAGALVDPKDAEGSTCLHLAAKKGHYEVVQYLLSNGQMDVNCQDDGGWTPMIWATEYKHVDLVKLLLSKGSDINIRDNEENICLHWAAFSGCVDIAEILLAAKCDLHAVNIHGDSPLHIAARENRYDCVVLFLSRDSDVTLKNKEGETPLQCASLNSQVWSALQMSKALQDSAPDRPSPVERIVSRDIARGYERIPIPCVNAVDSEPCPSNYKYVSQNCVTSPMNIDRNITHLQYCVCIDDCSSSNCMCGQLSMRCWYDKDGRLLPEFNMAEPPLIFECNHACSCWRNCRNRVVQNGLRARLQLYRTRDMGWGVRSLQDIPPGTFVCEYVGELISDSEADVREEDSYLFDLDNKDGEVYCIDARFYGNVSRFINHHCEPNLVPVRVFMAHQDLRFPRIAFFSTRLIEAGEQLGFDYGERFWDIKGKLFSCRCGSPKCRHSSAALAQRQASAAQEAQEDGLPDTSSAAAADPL
Summary of the method: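 ITC at 25 °C in 50 mM Tris-HCl pH 7.5, 150 mM NaCl, 1% DMSO; 500 μM compound in syringe titrated into 50 μM G9a or GLP catalytic domain in cell (initial 0.4 μL injection then 13 injections), stirring 750 rpm; run time about 50 min; single binding site fit; mean ± SD of two independent measurements.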

[2] = target: Histone-lysine N-methyltransferase EZH1 (Homo sapiens) (UniProt Q92800); test: Inhibition of N-terminal His-tagged full-length recombinant human EZH1 ( 2 to 747 residues) expressed in baculovirus expression system at 1 uM using 3H-SAM as a substrate relative to control
Sequence of Histone-lysine N-methyltransferase EZH1 (Homo sapiens) (Q92800 whole entry, the tested form may be a part): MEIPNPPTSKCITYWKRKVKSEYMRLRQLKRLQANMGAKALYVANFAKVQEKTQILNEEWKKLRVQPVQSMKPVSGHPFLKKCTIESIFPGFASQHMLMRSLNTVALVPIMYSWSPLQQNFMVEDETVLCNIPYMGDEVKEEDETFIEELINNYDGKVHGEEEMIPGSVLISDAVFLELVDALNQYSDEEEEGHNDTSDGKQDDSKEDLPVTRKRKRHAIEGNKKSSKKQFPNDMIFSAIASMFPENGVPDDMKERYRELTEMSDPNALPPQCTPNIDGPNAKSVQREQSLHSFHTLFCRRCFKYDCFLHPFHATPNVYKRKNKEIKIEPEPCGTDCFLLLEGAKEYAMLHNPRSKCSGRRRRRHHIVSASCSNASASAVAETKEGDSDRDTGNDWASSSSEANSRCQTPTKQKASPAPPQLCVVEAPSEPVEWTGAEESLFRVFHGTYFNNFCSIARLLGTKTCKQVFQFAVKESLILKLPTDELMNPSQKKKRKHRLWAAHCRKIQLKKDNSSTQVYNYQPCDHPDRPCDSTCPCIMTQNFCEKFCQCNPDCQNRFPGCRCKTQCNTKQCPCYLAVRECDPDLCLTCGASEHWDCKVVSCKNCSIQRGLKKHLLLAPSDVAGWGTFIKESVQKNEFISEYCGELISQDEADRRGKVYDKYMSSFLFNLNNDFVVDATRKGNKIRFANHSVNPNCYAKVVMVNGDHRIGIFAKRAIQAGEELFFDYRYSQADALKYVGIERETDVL
Summary of the method: (§1)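 Contracted 3H-SAM methyl-transfer scintillation proximity assay against a panel of methyltransferases; compound tested at 1 μM in duplicate; inhibition expressed as percent of control enzyme activity.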

[3] = target: Histone-lysine N-methyltransferase, H3 lysine-79 specific (Homo sapiens) (UniProt Q8TEK3); test: Inhibition of N-terminal GST-tagged human DOT1L (1 to 416 residues) expressed in Escherichia coli at 1 uM using 3H-SAM as a substrate relative to control; summary of the method: as §1
Sequence of Histone-lysine N-methyltransferase, H3 lysine-79 specific (Homo sapiens) (Q8TEK3 whole entry, looked up, the tested form may be a part): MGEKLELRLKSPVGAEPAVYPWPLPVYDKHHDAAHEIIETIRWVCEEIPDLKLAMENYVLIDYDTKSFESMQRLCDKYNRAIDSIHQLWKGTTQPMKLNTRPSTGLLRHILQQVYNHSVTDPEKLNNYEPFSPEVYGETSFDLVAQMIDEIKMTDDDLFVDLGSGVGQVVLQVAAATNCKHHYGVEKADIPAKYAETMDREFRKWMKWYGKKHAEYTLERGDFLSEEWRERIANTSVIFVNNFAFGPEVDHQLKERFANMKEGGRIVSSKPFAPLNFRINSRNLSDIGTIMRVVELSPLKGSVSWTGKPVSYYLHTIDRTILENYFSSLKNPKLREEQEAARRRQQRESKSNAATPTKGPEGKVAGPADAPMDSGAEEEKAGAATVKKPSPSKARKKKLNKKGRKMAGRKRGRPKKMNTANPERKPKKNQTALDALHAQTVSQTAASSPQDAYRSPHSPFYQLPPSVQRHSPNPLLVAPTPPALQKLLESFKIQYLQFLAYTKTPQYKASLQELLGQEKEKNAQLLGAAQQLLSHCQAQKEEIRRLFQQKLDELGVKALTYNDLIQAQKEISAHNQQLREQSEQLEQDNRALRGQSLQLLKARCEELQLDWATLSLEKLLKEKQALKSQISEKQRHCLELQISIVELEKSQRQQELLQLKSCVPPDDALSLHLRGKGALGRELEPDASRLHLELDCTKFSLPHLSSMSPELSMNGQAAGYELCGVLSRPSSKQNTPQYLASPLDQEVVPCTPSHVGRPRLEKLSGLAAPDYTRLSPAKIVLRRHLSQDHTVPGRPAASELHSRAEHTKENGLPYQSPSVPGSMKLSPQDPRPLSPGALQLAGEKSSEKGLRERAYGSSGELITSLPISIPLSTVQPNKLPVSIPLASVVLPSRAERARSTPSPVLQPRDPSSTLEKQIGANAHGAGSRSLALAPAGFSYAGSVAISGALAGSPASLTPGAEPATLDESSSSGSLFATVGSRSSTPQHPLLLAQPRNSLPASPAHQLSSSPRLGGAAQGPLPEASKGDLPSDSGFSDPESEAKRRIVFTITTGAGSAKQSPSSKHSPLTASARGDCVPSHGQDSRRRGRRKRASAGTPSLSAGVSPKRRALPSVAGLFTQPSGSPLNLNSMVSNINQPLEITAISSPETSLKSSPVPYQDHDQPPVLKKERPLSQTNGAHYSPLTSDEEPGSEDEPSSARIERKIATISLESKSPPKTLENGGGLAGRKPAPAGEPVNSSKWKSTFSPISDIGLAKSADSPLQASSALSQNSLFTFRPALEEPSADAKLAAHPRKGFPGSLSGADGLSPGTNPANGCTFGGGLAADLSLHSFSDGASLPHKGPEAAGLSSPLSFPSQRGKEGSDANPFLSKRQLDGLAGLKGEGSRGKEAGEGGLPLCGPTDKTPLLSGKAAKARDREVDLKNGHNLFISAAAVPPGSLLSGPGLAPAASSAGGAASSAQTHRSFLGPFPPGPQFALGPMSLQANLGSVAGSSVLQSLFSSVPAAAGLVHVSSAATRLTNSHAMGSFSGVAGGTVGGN

[4] = target: T2, Histone-lysine N-methyltransferase EHMT2 (Homo sapiens, UniProt Q96KQ7); test: Inhibition of human G9a (913 to 1193 residues) using H3 peptide as substrate measured upto 45 mins in presence of SAM cofactor
T2 sequence (Q96KQ7 whole entry): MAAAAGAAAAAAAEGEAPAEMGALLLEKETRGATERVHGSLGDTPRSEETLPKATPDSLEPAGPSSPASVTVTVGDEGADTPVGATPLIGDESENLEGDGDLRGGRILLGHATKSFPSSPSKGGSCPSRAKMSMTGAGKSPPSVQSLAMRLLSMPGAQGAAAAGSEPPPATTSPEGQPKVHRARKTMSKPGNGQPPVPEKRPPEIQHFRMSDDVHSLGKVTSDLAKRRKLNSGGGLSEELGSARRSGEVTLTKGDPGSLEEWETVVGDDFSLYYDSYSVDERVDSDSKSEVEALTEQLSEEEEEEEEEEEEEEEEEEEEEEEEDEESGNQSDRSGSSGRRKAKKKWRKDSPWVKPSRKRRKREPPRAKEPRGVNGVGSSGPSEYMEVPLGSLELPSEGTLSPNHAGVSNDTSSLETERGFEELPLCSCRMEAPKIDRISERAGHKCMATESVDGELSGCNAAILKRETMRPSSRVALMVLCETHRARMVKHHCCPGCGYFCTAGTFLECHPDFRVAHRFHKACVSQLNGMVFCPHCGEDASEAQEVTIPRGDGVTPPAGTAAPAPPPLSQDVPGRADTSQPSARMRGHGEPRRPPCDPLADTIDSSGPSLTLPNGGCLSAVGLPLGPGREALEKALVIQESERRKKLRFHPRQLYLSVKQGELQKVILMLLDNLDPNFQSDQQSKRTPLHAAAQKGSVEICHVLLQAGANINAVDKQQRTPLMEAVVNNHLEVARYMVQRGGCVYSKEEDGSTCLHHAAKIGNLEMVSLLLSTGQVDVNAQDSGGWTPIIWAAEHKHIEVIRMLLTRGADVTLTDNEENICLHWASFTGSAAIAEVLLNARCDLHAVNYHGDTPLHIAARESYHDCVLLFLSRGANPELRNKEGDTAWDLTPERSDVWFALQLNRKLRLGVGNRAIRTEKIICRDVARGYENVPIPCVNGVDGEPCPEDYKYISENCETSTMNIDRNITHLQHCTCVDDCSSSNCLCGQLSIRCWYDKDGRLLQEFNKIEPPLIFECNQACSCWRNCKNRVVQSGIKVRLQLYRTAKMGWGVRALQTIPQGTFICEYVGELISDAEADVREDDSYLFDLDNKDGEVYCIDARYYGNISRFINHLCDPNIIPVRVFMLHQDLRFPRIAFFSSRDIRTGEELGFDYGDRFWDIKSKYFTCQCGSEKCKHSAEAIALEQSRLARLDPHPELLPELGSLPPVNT

[5] = target: Histone-lysine N-methyltransferase SETD2 (Homo sapiens) (UniProt Q9BYW2); test: Inhibition of SETD2 (unknown origin) at 1 uM using 3H-SAM as a substrate relative to control; summary of the method: as §1
Sequence of Histone-lysine N-methyltransferase SETD2 (Homo sapiens) (Q9BYW2 whole entry): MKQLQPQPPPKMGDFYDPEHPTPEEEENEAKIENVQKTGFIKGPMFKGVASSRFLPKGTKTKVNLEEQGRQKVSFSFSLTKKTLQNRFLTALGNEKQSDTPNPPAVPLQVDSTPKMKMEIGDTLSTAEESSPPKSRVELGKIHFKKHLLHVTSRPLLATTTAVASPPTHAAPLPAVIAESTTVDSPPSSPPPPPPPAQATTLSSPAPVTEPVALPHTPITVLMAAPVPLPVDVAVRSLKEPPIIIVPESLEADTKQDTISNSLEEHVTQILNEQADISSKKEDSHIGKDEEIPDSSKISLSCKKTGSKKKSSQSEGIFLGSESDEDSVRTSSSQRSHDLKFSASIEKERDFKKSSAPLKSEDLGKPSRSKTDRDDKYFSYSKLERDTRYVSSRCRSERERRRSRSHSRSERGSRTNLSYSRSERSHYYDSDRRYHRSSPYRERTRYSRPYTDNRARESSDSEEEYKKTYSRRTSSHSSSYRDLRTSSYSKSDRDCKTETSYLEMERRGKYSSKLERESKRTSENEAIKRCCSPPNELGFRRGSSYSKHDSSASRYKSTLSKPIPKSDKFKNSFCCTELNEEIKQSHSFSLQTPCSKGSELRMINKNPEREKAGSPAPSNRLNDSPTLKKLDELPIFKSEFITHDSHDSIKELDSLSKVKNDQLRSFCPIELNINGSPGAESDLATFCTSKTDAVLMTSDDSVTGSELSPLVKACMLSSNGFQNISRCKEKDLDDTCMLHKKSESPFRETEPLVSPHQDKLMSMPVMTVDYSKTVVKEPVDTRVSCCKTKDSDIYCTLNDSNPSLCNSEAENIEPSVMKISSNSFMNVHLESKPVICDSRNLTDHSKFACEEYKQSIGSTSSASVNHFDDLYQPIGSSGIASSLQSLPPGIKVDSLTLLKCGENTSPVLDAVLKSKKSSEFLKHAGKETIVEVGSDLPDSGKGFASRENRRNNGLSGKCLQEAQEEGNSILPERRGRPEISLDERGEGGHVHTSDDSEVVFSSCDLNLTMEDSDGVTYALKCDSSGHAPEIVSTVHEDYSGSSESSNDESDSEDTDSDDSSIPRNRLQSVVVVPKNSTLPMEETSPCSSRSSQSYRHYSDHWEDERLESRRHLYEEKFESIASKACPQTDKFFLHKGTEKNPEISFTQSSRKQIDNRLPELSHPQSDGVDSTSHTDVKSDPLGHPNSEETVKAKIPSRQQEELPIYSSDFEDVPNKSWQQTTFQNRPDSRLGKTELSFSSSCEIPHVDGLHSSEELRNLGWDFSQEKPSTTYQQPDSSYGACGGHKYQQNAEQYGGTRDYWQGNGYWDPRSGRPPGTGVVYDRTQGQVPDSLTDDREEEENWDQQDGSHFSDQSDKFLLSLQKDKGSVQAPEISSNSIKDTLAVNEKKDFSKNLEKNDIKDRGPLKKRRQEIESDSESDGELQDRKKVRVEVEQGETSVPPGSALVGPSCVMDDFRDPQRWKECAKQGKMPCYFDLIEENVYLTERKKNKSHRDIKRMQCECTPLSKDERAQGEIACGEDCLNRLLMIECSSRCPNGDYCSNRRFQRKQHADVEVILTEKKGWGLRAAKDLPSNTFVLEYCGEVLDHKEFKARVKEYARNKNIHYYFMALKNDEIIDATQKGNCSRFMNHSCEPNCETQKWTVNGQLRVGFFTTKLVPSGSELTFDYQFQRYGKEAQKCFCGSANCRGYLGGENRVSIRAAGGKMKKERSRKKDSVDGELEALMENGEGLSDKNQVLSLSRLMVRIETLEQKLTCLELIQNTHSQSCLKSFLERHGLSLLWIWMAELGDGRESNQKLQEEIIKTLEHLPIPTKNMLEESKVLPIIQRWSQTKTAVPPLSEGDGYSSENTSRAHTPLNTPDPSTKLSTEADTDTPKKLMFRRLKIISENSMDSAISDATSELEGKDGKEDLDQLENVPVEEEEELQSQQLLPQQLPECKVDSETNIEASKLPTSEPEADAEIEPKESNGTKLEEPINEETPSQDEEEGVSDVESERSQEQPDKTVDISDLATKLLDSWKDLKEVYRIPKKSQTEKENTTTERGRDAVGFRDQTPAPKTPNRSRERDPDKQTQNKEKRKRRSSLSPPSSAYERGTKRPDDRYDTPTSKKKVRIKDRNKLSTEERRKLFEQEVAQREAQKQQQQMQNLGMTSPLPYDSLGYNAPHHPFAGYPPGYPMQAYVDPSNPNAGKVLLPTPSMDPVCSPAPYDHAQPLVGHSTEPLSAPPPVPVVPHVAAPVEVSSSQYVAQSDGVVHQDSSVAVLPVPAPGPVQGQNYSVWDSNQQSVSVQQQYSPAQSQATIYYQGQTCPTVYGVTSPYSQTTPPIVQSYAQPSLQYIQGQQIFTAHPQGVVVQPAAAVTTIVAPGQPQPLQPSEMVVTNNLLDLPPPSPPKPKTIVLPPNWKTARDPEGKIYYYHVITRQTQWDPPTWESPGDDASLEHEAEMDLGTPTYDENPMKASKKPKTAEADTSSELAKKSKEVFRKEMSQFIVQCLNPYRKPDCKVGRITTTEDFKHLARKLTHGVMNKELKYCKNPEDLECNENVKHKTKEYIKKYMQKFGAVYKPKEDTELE

**Q.** For `C=CC(=O)Nc1cc(NC2CCN(C(C)C)CC2)c2cc(OC)c(OCCCN3CCCC3)cc2n1`, which Kd [1] is on record?
**A.** The Kd was 46 nM.

**Q.** And the inhibition [2]?
**A.** The inhibition was < 50%.

**Q.** And the inhibition [3]?
**A.** The inhibition was < 50%.

**Q.** And the IC50 [4]?
**A.** Its IC50 is 100 nM.

**Q.** And the inhibition [5]?
**A.** The inhibition was < 50%.
